From ChEMBL document CHEMBL4052610, “Evaluation of Dual 5-Lipoxygenase/Microsomal Prostaglandin E2 Synthase-1 Inhibitory Effect of Natural and Synthetic Acronychia-Type Isoprenylated Acetophenones” (J Nat Prod, 2017)
Active and inactive are the calls of the source. The rule behind the calls is not given here.

Assays:
[1] = test system: Neutrophil; experiment: Cytotoxicity against human neutrophils assessed as reduction in cell viability up to 10 uM up to 30 mins by light microscopic and trypan blue exclusion assay; assay type: cell-based; details: 0.5 h
In short: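 Isolated human blood neutrophils (dextran sedimentation, Nycoprep, hypotonic lysis) in PBS pH 7.4 with 1 mg/mL glucose and 1 mM CaCl2. Compounds tested up to 10 μM for 30 min. Viability scored by light microscopy with trypan blue exclusion.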

[2] = target: T1, Prostaglandin E synthase (Homo sapiens, UniProt O14684); experiment: Inhibition of human A549 cell microsomal membrane-derived mPGES-1 assessed as reduction in conversion of PGH2 to PGE2 preincubated for 15 mins followed by PGH2 addition measured after 1 min by RP-HPLC analysis; assay type: cell-based
T1 sequence (O14684 whole entry): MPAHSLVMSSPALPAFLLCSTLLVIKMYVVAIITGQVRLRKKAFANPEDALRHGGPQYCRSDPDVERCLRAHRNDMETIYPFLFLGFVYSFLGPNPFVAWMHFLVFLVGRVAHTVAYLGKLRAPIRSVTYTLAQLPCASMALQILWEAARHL

[3] = target: T2, Polyunsaturated fatty acid 5-lipoxygenase (Homo sapiens) (UniProt P09917); experiment: Inhibition of human recombinant 5-LO expressed in Escherichia coli MV1190 assessed as residual activity at 10 uM using arachidonic acid as substrate preincubated for 10 mins followed by substrate addition measured after 10 mins by RP-HPLC analysis relative to control
T2 sequence (whole entry): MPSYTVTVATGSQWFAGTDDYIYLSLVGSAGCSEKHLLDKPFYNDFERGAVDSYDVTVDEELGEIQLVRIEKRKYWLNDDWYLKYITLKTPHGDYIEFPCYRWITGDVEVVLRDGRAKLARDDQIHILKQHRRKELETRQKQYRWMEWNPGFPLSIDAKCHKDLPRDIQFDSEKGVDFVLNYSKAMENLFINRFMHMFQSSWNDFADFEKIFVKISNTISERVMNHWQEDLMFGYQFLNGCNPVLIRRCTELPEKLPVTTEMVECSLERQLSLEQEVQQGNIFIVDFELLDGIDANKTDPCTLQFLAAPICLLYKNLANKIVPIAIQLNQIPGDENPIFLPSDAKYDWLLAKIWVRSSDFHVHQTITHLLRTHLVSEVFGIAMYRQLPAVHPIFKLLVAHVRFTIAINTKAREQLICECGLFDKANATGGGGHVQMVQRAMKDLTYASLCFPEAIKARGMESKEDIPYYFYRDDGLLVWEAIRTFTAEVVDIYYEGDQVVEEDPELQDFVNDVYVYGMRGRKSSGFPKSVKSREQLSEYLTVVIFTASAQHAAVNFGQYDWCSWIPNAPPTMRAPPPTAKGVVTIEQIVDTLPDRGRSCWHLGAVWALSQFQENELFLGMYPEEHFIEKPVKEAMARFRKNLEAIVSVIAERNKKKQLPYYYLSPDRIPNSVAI
In short: (§1)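 Human 5-LO expressed in E. coli MV1190, partially purified on ATP-agarose, diluted in PBS with 1 mM EDTA and 1 mM ATP. Held 10 min at 4 °C with compound, warmed 30 s to 37 °C, started with 2 mM CaCl2 plus 20 μM AA. Run 10 min at 37 °C, stopped with methanol. LTB4 trans-isomers and 5-H(p)ETE measured by RP-HPLC. IC50 from 4–5 concentrations; n = 3–4.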

[4] = target: T3, Polyunsaturated fatty acid 5-lipoxygenase (Homo sapiens, UniProt P09917); experiment: Inhibition of human recombinant 5-LO expressed in Escherichia coli MV1190 using arachidonic acid as substrate preincubated for 10 mins followed by substrate addition measured after 10 mins by RP-HPLC analysis; in short: as §1
T3 sequence (P09917 whole entry): T2 sequence (whole entry)

[5] = target: T3, Polyunsaturated fatty acid 5-lipoxygenase; experiment: Inhibition of 5-LO in human peripheral blood neutrophils using arachidonic acid as substrate preincubated for 15 mins followed by substrate addition measured after 10 mins in presence of Ca2+ ionophore A23187 by RP-HPLC analysis
[6] = test system: Mus musculus; experiment: Anti inflammatory activity in CD-1 mouse assessed as reduction in zymosan-induced LTC4 by measuring LTC4 level in peritoneal exudates at 10 mg/kg, ip preincubated for 30 mins followed by zymosan addition measured after 30 mins by enzyme immunoassay (reference value: 92.2 +/- 12.8 ng/ml); assay type: functional
[7] = test system: Mus musculus; experiment: Anti inflammatory activity in CD-1 mouse assessed as reduction in zymosan-induced PGE2 by measuring PGE2 level in peritoneal exudates at 5 mg/kg, ip preincubated for 30 mins followed by zymosan addition measured after 30 mins by enzyme immunoassay (reference value: 10.5 +/- 1.34 ng/ml); assay type: functional
[8] = test system: Mus musculus; experiment: (§2) Anti inflammatory in CD-1 mouse assessed as reduction in zymosan-induced inflammatory cell infiltration by measuring inflammatory cell level in peritoneal exudates at 5 mg/kg, ip preincubated for 30 mins followed by zymosan addition measured after 4 hrs […] (reference value: 7.3 +/- 0.72 10^6); assay type: functional
[9] = test system: Mus musculus; experiment: as §2, with “10” for “5”; assay type: functional
[10] = target: T2, Polyunsaturated fatty acid 5-lipoxygenase (Homo sapiens); experiment: Competitive inhibition of human recombinant 5-LO expressed in Escherichia coli MV1190 using different concentration of arachidonic acid as substrate preincubated for 15 mins followed by substrate addition measured after 10 mins by RP-HPLC analysis; details: in the assay text read “preincubated for 10 mins” for “preincubated for 15 mins”
In short: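 Semipurified recombinant human 5-LO assayed in the cell-free format with CaCl2 and varying AA concentrations, products measured by RP-HPLC. Representative experiment of three independent runs.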

[11] = target: T2, Polyunsaturated fatty acid 5-lipoxygenase (Homo sapiens); experiment: Reversible inhibition of human recombinant 5-LO expressed in Escherichia coli MV1190 using arachidonic acid as substrate preincubated for 15 mins followed by 10 fold dilution measured after 10 mins by RP-HPLC analysis
In short: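 Semipurified recombinant human 5-LO in the cell-free assay (2 mM CaCl2, 20 μM AA, 10 min at 37 °C, RP-HPLC read-out). Reversibility tested by wash-out using 10-fold dilution. Means ± SEM, n = 3–4.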

[12] = test system: Mus musculus; experiment: Anti inflammatory activity in CD-1 mouse assessed as reduction in zymosan-induced PGE2 by measuring PGE2 level in peritoneal exudates at 10 mg/kg, ip preincubated for 30 mins followed by zymosan addition measured after 30 mins by enzyme immunoassay (reference value: 10.5 +/- 1.34 ng/ml); assay type: functional
[13] = test system: Mus musculus; experiment: Anti inflammatory in CD-1 mouse assessed as reduction in zymosan-induced inflammatory cell infiltration level in peritoneal exudates at 10 mg/kg, ip preincubated for 30 mins followed by zymosan addition measured after 4 hr relative to control; assay type: functional; set-up: scale not given: the % may be the effect or the level left
[14] = test system: Mus musculus; experiment: Anti inflammatory activity in CD-1 mouse assessed as reduction in zymosan-induced LTC4 level in peritoneal exudates at 10 mg/kg, ip preincubated for 30 mins followed by zymosan addition measured after 30 mins by enzyme immunoassay relative to control; assay type: functional; set-up: scale not given: the % may be the effect or the level left

Structure (SMILES) | Activity [1] | IC50 [2] | Activity [3] | IC50 [4] | IC50 [5] | also measured
COc1c(CC=C(C)C)c(O)c(C(CC(C)C)c2c(O)c3c(c(C(C)=O)c2O)OC(C(C)(C)O)C3)c(O)c1C(C)=O (configuration not stated) | Non-Toxic | 1.1 µM | < 50% | > 10 µM | 4.5 µM | –
CC(=O)c1c(O)c(C(CC(C)C)c2c(O)c3c(c(C(C)=O)c2O)OC(C)(C)C=C3)c(O)c2c1OC(C)(C)C=C2 | Non-Toxic | 1.2 µM | < 50% | 2.4 µM | > 10 µM | –
COc1c(CC=C(C)C)c(O)c(C(CC(C)C)c2c(O)c3c(c(C(C)=O)c2O)OC(C)(C)C(O)C3)c(O)c1C(C)=O (configuration not stated) | Non-Toxic | 2.7 µM | < 50% | 7.3 µM | 5.3 µM | –
COc1c(CC=C(C)C)c(O)c(C(CC(C)C)c2c(O)c(C(C)=O)c(O)c3c2OC(C(C)(C)O)C3)c(O)c1C(C)=O (configuration not stated) [ACROFOLIONE A] | Non-Toxic | 1.3 µM | < 50% | 5.3 µM | 7.3 µM | –
COc1c(CC=C(C)C)c(O)c(C(CC(C)C)c2c(O)c3c(c(C(C)=O)c2O)OC(C)(C)C=C3)c(O)c1C(C)=O (configuration not stated) | Non-Toxic | 4.2 µM | < 50% | 6 µM | > 10 µM | –
C=C(C)C1Cc2c(O)c(C(CC(C)C)c3c(O)c4c(c(C(C)=O)c3O)OC(C(=C)C)C4)c(O)c(C(C)=O)c2O1 (configuration not stated) | Non-Toxic | > 10 µM | < 50% | > 10 µM | 5 µM | –
CC(=O)c1c(O)c(CC=C(C)C)c(O)c(C(CC(C)C)c2c(O)c(CC=C(C)C)c(O)c(C(C)=O)c2O)c1O | Non-Toxic | > 10 µM | > 50% | > 10 µM | > 10 µM | –
C=C(C)[C@@H](O)Cc1c(O)c(C(C)=O)c(O)c(C(CC(C)C)c2c(O)c(CC=C(C)C)c(OC)c(C(C)=O)c2O)c1O (some centres not stated) | Non-Toxic | 1.1 µM | < 50% | 2.5 µM | 6.3 µM | –
CC(=O)c1c(O)cc(O)c(CC=C(C)C)c1O | Non-Toxic | > 10 µM | – | – | – | –
COc1c(CC=C(C)C)c(O)c(C(CC(C)C)c2c(O)c(C(C)=O)c(O)c3c2OC(C)(C)C(O)C3)c(O)c1C(C)=O (configuration not stated) | Non-Toxic | 1.9 µM | < 50% | 2 µM | 5 µM | –
CC(c1cc2ccccc2s1)N(O)C(N)=O (configuration not stated) [ZILEUTON] | – | – | – | – | – | Activity [6]: 65 ng/mL
CC(=O)c1c(O)c(C/C=C(/C)CCC=C(C)C)c(O)c(C(CC(C)C)c2c(O)c(C/C=C(\C)CCC=C(C)C)c(O)c(C(C)=O)c2O)c1O (configuration not stated) | Non-Toxic | 5.34 µM | < 50% | 3.6 µM | > 10 µM | –
COc1c(CC=C(C)C)c(O)c(C(CC(C)C)c2c(O)c(CC=C(C)C)c(O)c(C(C)=O)c2O)c(O)c1C(C)=O (configuration not stated) | Non-Toxic | 1.1 µM | < 50% | 2.7 µM | 2.3 µM | –
COc1ccc2c(c1)c(CC(=O)O)c(C)n2C(=O)c1ccc(Cl)cc1 [INDOMETHACIN] | – | – | – | – | – | Activity [7]: 3.52 ng/mL; Activity [8]: 2.08 ×10⁶ No_unit
CC(=O)c1c(O)cc(O)c(C(CC(C)C)c2c(O)cc(O)c(C(C)=O)c2O)c1O | Non-Toxic | 1 µM | < 50% | 1.7 µM | 6.3 µM | –
CC(=O)c1c(O)cc(O)c(C/C=C(\C)CCC=C(C)C)c1O | Non-Toxic | 3.5 µM | < 50% | 1 µM | 1.4 µM | Activity [9]: 5 ×10⁶ No_unit; inhibition [10]: inactive; Activity [6]: 57.3 ng/mL; inhibition [11]: Active; Activity [12]: 11.3 ng/mL; Activity [13]: 32%; Activity [14]: 38%
